The source made the active and inactive calls. The rule behind the calls is not given here.
Experiments:
[1] = Genotoxicity in human Lymphocyte assessed as sister chromatid exchange measured per cells at 100 nM incubated for 72 hrs giemsa staining based fluorescence method (reference value: 6.6 to 14.3); assay type: toxicity, cell-based; conditions: 0.1 µM
[2] = Cytotoxicity against rat Cerebral cortex cell at 10 to 500 nM incubated for 24 hrs by LDH assay; assay type: toxicity, cell-based; conditions: cerebral cortex neuron, 0.5 µM, dose 10-500 nM
In short: (§1)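 Rat fetal cortical neuron or human whole-blood cultures treated 24 h at 37 °C with aqueous compound at 10–500 nM. LDH released into 100 µL of medium measured by kit as the rate of NAD+ reduction (lactate to pyruvate), absorbance increase at 490 nm. Mitomycin C 10^-7 M as positive control; four independent experiments.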

[3] = Genotoxicity in human Lymphocyte assessed as micronuclei formation measured per 1000 cells at 10 nM incubated for 72 hrs giemsa staining based analysis (reference value: 4.5 to 17.9); assay type: toxicity, cell-based; conditions: 0.01 µM
In short: (§2)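 Human whole-blood lymphocyte cultures with phytohemagglutinin, incubated with compound for 72 h at 37 °C. Cytochalasin B added at 44 h. Cells fixed in ice-cold methanol/acetic acid 1:1, cytospun, Giemsa-stained. At least 1000 binucleated lymphocytes per concentration scored for micronuclei by one observer.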

[4] = Stability of the compound in phosphate buffer assessed as chemical hydrolysis by measuring observed rate constant at pH 7.4; assay type: physicochemical
In short: (§3)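 Chemical hydrolysis at 37 °C in hydrochloric acid buffer pH 1.2 or phosphate buffer pH 7.4. Remaining compound followed by HPLC with UV detection. t1/2 and k_obs are means of three experiments ± SD.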

[5] = Antioxidant activity against Primary human whole blood cell assessed as trolox equivalent of total antioxidant capacity at 100 nM incubated for 24 hrs (19.3 to 32.5 mmolequiv/L ); assay type: functional
[6] = Antioxidant activity against Primary human whole blood cell assessed as trolox equivalent of total antioxidant capacity at 50 nM incubated for 24 hrs (19.3 to 32.5 mmolequiv/L ); assay type: functional
[7] = Induction of DNA damage in Primary human whole blood cell assessed as total DNA damage score at 50 nM incubated for 24 hrs by Comet assay (reference value: 35.4 to 77.9); assay type: functional
[8] = Stability of the compound in stimulated gastric fluid at 10 mg/ml pepsin by measuring half life measured upto 60 mins by HPLC analysis; assay type: ADME; conditions: simulated gastric fluid with pepsin
In short: (§4)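 USP simulated gastric fluid containing pepsin, preheated, in a 37 °C shaking water bath. Samples at 0, 15, 30 and 60 min were deproteinized with ice-cold acetonitrile containing 0.5% formic acid, centrifuged at 4 °C, filtered and analyzed by HPLC. Means of three experiments.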

[9] = Genotoxicity in human Lymphocyte assessed as sister chromatid exchange measured per cells at 500 nM incubated for 72 hrs giemsa staining based fluorescence method (reference value: 6.6 to 14.3); assay type: toxicity, cell-based; conditions: 0.5 µM
PC-12 [10] = assay: Inhibition of MPP+ induced GSH level in rat PC-12 cells at 100 nM preincubated with compound for 24 hrs followed by MPP+ treatment for 24 hrs by DTNB reagent based analysis; assay type: functional, cell-based; conditions: time 48.0 hrs
[11] = Genotoxicity in human Lymphocyte assessed as sister chromatid exchange measured per cells at 50 nM incubated for 72 hrs giemsa staining based fluorescence method (reference value: 6.6 to 14.3); assay type: toxicity, cell-based; conditions: 0.05 µM
[12] = Cytotoxicity against Primary human whole blood cell at 10 to 500 nM incubated for 24 hrs by LDH assay; assay type: toxicity, cell-based; conditions: 0.5 µM, dose 10-500 nM; in short: as §1
[13] = Stability of the compound in phosphate buffer assessed as chemical hydrolysis by measuring half life at pH 7.4; assay type: physicochemical; in short: as §3
[14] = Induction of DNA damage in rat Cerebral cortex cell assessed as 8-OH-dG adducts formation at 500 nM incubated for 24 hrs by […] (reference value: 0.14 to 1.92 pg/ml); assay type: functional, Cerebral cortex neuron
In short: (§5)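 Primary rat cerebral cortex neurons from fetuses, grown in neurobasal medium with FCS on poly-D-lysine flasks and used after 8 days. Aqueous compound at 10–500 nM for 24 h at 37 °C. Untreated cultures served as negative control and MMC 10^-7 M as positive control. 8-OH-dG measured with a commercial ELISA-type kit and reported in pg/mL. Four independent experiments, mean ± SD.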

[15] = Induction of DNA damage in rat Cerebral cortex cell assessed as 8-OH-dG adducts formation at 50 nM incubated for 24 hrs by […] (reference value: 0.14 to 1.92 pg/ml); assay type: functional, Cerebral cortex neuron; in short: as §5
PC-12 [16] = assay: Cytoprotective activity against MPP+ induced cell death in rat PC-12 cells at 10 to 500 nM preincubated with compound for 24 hrs followed by MPP+ exposure for 24 hrs by MTT assay; assay type: functional, cell-based; conditions: dose 10-500 nM, time 48.0 hrs
In short: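 PC12 cells in RPMI with horse and fetal calf serum on polylysine-coated flasks. Pretreated 24 h with compound (10–500 nM), then 25 µM MPP+ for a further 24 h. MTT formazan solubilized in SDS/HCl, read at 550 nm. Expressed as % of untreated control absorbance; n = 3, mean ± SD.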

[17] = Antioxidant activity against rat Cerebral cortex cell assessed as H2O2 equivalent of total oxidative stress at 250 nM incubated for 24 hrs (0.7 to 2.3 micromolequiv/L); assay type: functional, Cerebral cortex neuron
[18] = Antioxidant activity against Primary human whole blood cell assessed as H2O2 equivalent of total oxidative stress at 500 nM incubated for 24 hrs (0.6 to 1.9 micromolequiv/L); assay type: functional
PC-12 [19] = assay: Inhibition of MPP+ induced ROS production in rat PC-12 cells at 100 nM preincubated with compound for 24 hrs followed by MPP+ treatment for 24 hrs by DCFH-DA staining based fluorescence method; conditions: time 48.0 hrs
[20] = Partition coefficient, logP of the compound by HPLC-UV analysis; assay type: physicochemical; conditions: octanol/water
[21] = Induction of DNA damage in Primary human whole blood cell assessed as total DNA damage score at 250 nM incubated for 24 hrs by Comet assay (reference value: 35.4 to 77.9); assay type: functional
[22] = Antioxidant activity against rat Cerebral cortex cell assessed as trolox equivalent of total antioxidant capacity at 100 nM incubated for 24 hrs (14.7 to 27.5 mmolequiv/L ); assay type: functional, Cerebral cortex neuron
[23] = Induction of DNA damage in rat Cerebral cortex cell assessed as 8-OH-dG adducts formation at 10 nM incubated for 24 hrs by Comet assay (reference value: 0.14 to 1.92 pg/ml); assay type: functional, Cerebral cortex neuron
[24] = Induction of DNA damage in Primary human whole blood cell assessed as 8-OH-dG adducts formation at 100 nM incubated for 24 hrs by […] (reference value: 0.12 to 2.21 pg/ml); assay type: functional
[25] = Apparent permeability of the compound across apical side to basolateral side in human Caco-2 cells measured upto 180 mins by HPLC analysis; assay type: ADME, cell-based
[26] = Antioxidant activity against Primary human whole blood cell assessed as trolox equivalent of total antioxidant capacity at 10 nM incubated for 24 hrs (19.3 to 32.5 mmolequiv/L ); assay type: functional
[27] = Genotoxicity in human Lymphocyte assessed as micronuclei formation measured per 1000 cells at 250 nM incubated for 72 hrs giemsa staining based analysis (reference value: 4.5 to 17.9); assay type: toxicity, cell-based; conditions: 0.25 µM; in short: as §2
[28] = Stability of the compound in stimulated gastric fluid at 40 mg/ml pepsin by measuring half life measured upto 60 mins by HPLC analysis; assay type: ADME; conditions: simulated gastric fluid with pepsin; in short: as §4

SMILES	Activity [1]	Activity [2]	Activity [3]	Kobs [4] [h⁻¹]	Activity [5] [mmolequiv/L]	Activity [6] [mmolequiv/L]	Activity [7]	half-life [8] [h]	Activity [9]	inhibition (PC-12 [10])	Activity [11]	Activity [12]	half-life [13] [h]	Activity [14] [pg/mL]	Activity [15] [pg/mL]	Activity (PC-12 [16])	Activity [17] [umolequiv/L]	Activity [18] [umolequiv/L]	inhibition (PC-12 [19])	logP [20]	further results
C#CCSC[C@H]1NC(=O)[C@H](Cc2ccc(OC(C)=O)c(OC(C)=O)c2)NC1=O	6.6	Non-Toxic	4.6	0.015	19.5	19.5	35.8	91	6.9	Active	6.8	Non-Toxic	47.5	0.15	0.14	Active	0.6	0.7	Active	0.35	Activity [21]: 35.9; Activity [22]: 15.2 mmolequiv/L; Activity [23]: 0.14 pg/mL; Activity [24]: 0.12 pg/mL; Papp A→B at 3 h [25]: 17.4 ×10⁻⁶ cm/s; Activity [26]: 19.4 mmolequiv/L; Activity [27]: 5.1; half-life [28]: 57.1 h
C=CCSC[C@H]1NC(=O)[C@H](Cc2ccc(OC(C)=O)c(OC(C)=O)c2)NC1=O	6.9	Non-Toxic	4.7	0.022	19.7	19.4	35.7	24.2	7	inactive	6.7	Non-Toxic	30.9	0.15	0.13	Active	0.7	0.7	Active	0.68	Activity [21]: 35.7; Activity [22]: 14.4 mmolequiv/L; Activity [23]: 0.14 pg/mL; Activity [24]: 0.12 pg/mL; Papp A→B at 3 h [25]: 7.5 ×10⁻⁶ cm/s; Activity [26]: 19.2 mmolequiv/L; Activity [27]: 5.2; half-life [28]: 22.4 h
